KCNQ1 block: inhibitors of human KCNQ1 channel, primary screen, cell-based, thallium flux, high-throughput. CHO-K1 KCNQ1, FluxOR thallium flux fluorescence; stronger effect = higher value. B-score at 10 µM. 310,000 tested, 1.3% active. AID 2642, 2010;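 active = compounds whose thallium flux B-score, printed positive for inhibition, exceeds three library SD while starting fluorescence stays within three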;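 also: channel opened by potassium depolarization with thallium stimulus after 20 min compound exposure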
KCNK9 block: KCNK9 potassium channel inhibitors, primary screen, HEK293 cells, thallium flux; 310,000 tested, 1.2% active; Potassium channel subfamily K member 9 (Homo sapiens), Q9NPC2; FluxOR thallium flux fluorescence; stronger effect = lower value; AID 488922, 2010; B-score at 10 µM;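 active = ratio B-score over 3 SD below the library mean, with starting fluorescence within 5 SD of its mean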;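 also: negative B-score means less thallium flux so channel inhibition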
Target sequence (Q9NPC2 whole entry, looked up): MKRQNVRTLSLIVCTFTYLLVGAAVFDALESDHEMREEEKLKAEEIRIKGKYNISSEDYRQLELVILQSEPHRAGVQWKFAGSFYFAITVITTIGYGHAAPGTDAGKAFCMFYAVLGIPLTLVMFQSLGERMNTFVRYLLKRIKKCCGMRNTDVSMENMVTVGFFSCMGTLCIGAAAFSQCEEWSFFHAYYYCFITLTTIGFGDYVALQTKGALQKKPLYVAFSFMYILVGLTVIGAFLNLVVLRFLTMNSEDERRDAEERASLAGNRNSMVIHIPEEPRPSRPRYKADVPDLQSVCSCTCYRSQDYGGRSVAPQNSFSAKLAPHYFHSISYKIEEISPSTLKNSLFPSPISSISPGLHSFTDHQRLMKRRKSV
KCNK3 block: human KCNK3 channel inhibitors, primary screen, CHO cells, FluxOR thallium flux, B-score; Potassium channel subfamily K member 3 (Homo sapiens), O14649; FluxOR fluorescence; stronger effect = lower value; B-score at 10 µM; 340,000 tested, 0.84% active;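 active = B-score under library mean minus 4 SD, starting fluorescence ratio at most library mean plus 5 SD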;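 also: more negative B-score means stronger inhibition of thallium flux through KCNK3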
Target sequence (O14649 whole entry, looked up): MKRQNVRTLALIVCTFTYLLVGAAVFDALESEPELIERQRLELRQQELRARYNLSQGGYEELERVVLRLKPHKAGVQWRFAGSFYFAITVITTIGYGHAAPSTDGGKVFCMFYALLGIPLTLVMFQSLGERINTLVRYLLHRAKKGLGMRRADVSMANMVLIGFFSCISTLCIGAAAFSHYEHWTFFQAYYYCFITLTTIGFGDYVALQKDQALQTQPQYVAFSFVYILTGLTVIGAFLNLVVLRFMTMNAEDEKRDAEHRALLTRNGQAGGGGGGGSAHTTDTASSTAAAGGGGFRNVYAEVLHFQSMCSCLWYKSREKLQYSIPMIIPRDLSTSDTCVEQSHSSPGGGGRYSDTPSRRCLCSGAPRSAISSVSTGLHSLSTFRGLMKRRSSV
KCNQ1 pot: potentiators or activators of KCNQ1 channel, primary screen, cell-based, thallium flux, high-throughput. 310,000 tested, 0.35% active. CHO-K1 KCNQ1, thallium flux FluxOR fluorescence; stronger effect = higher value. AID 2648, 2010. B-score at 10 µM;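 active = fluorescence ratio B-score, a plate-corrected score, at least three library SD, with initial intensity B-score within 5 SD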
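Test system: CHO-K1 cells stably expressing KCNQ1 / Medium: assay buffer / Also added: depolarizing K+/Tl+ stimulus, K2SO4 and Tl2SO4 each 12.5 mM in 5x stock / Incubation: 90 min dye loading and 20 min compound exposure, both at room temperature / Signal: thallium influx via FluxOR fluorescence, kinetic imaging / Evaluation: B score of baseline-normalized fluorescence ratio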
hERG rescue: hERG rescue from dofetilide block, primary screen, cell-based, CHO-hERG, FluxOR thallium flux, dofetilide IC70. Voltage-gated inwardly rectifying potassium channel KCNH2 (Homo sapiens), Q12809. dofetilide IC70 present. activation (rescue from dofetilide block), less the hit threshold, % at 10 µM. 310,000 tested, 0.51% active. AID 1511, 2009;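 active = activation above the mean of controls blocked by dofetilide plus 5 SD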;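 also: thallium influx through hERG after potassium depolarization seen as dye fluorescence rise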
Kir21 block: inhibitors of mouse Kir2.1 inward-rectifier potassium channel; B-score at 10 µM; AID 1672, 2009; 310,000 tested, 0.85% active; HEK293-Kir2.1, FluxOR thallium flux fluorescence; stronger effect = lower value;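 active = fluorescence ratio B-score at or below minus 3 SD of library scores, with starting-brightness B-score within 2 SD, cut at about -4.2 in these data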;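 also: channel flux triggered by added potassium and thallium sulfate stimulus; B-score of peak minus minimum fluorescence over baseline after thallium stimulus; more negative B-score means stronger Kir2.1 block with less thallium influx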
KCNQ1 inh valid: KCNQ1 potassium channel inhibitors, confirmation, cell-based, Tl flux, duplicate | 1,600 tested, 93% active | inhibition, % at 10 µM | AID 588353, 2011 | KCNQ1 cell line, FluxOR thallium flux fluorescence | shares compounds with KCNQ1 block;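 active = primary screen active, with duplicate mean exceeding buffer control mean plus 3 SD of buffer wells, cut at about 28% in these data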
CHO Tl flux: thallium flux effects in parental CHO cells, counter-screen for KCNQ1 inhibitor project, cell-based, Tl flux; shares compounds with KCNQ1 block; parental CHO-K1, FluxOR thallium flux fluorescence ratio; stronger effect = lower value; zero means no signal rise above baseline; fluorescence ratio (Tl flux) at 10 µM; 1,600 tested, 21% active;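 active = mean of duplicate thallium-flux fluorescence ratios in parental host cells more than 5 SD below the buffer control mean, cut at about 0.38 in these data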;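 also: ratio is peak minus minimum fluorescence divided by baseline fluorescence; actives read low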
KCNQ1 ephys val: KCNQ1 channel inhibitors, confirmation, orthogonal assay, cell-based, automated electrophysiology | KCNQ1-CHO cells, automated patch clamp current | calls only at 10 µM | shares compounds with KCNQ1 block | 490 tested, 20% active;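 active = KCNQ1 current drop exceeding 3 SD of negative control wells, seen in both duplicate runs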;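 also: steady state current during a 2 s step from -80 to +40 mV; negative values mean current inhibition and positive values mean potentiation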
KCNQ2 spec: KCNQ2 channel inhibition, selectivity assay for KCNQ1 inhibitor project, cell-based; 1,600 tested, 71% active; KCNQ2 cells, FluxOR thallium flux fluorescence; shares compounds with KCNQ1 block; inhibition, % at 10 µM;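 active = mean percent inhibition of the KCNQ2 thallium signal more than 5 SD above the buffer-only control wells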;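 also: KCNQ2 expressed in CHO cells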
KCNQ1-KCNE1 inh: KCNQ1/KCNE1 channel inhibition, selectivity assay for KCNQ1 inhibitor project, CHO-K1 cells, thallium flux, FluxOR | inhibition, % at 10 µM | 1,600 tested, 77% active | AID 652147, 2013 | shares compounds with KCNQ1 block | FluxOR thallium flux fluorescence;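 active = mean percent inhibition of duplicate wells above the buffer-only control mean plus 3 SD of those controls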
Each line names hits and unclear results; the compound was inactive in the other large screens (follow-up assays come after a bar, where shown). Rows were chosen to be rich in hits. Some 3.8% of all compounds tested hit in one or more screens of this group.

CC(C)(C)c1ccc(C(=O)NNC(=O)c2cccc(Br)c2)cc1	none
O=C(Nc1ccc(Cl)cc1)Nc1ccc2c(c1)N1CCN=C1S2	KCNQ1 block 12 | KCNQ1 inh valid 106 | CHO Tl flux inactive | KCNQ1 ephys val inactive | KCNQ2 spec 65% | KCNQ1-KCNE1 inh 110%
CCN1/C(=C/c2ccc3cc(C)ccc3[n+]2CC)Sc2ccccc21	KCNQ1 block 17 | KCNQ1 inh valid active | CHO Tl flux 0.035 | KCNQ2 spec inactive | KCNQ1-KCNE1 inh inactive
CCC(C(=O)OC)n1cnc2scc(-c3ccc(C)c(C)c3)c2c1=O (centres undefined)	KCNQ1 block 7 | KCNQ1 inh valid 52 | CHO Tl flux inactive | KCNQ2 spec 61% | KCNQ1-KCNE1 inh inactive
CCC/C(O)=C1\C(=O)CCCC1=NCCc1c(C)[nH]c2ccc(C)cc12	none
C/C(=N\N1CCN(c2ccccc2)CC1)c1ccc(O)cc1	none
C=COc1ccc(N2C(=O)c3ccccc3OC2C)cc1 (centres undefined)	none
O=C(c1cnn2c(C(F)F)cc(-c3ccccc3)nc12)N1CCOCC1	none
CCOC(=O)c1c(NC(=O)CSc2nnc(-c3c[nH]c4ccccc34)n2C)sc2c1CCCC2	KCNQ1 block 7 | KCNQ1 inh valid 64 | CHO Tl flux inactive | KCNQ2 spec 65% | KCNQ1-KCNE1 inh inactive
O=C(NC(=S)NCCO)c1sc2ccccc2c1Cl	none
O=C(NCc1cccc(Cl)c1)C1CCC(=O)N(CCN2CCOCC2)C1 (centres undefined)	none
Oc1ccccc1Nc1nc(NCc2ccco2)c2ccccc2n1	none
Cc1cc(CN2CCCCC2C(=O)Nc2ccc(Oc3cccnc3)cc2)oc1C (centres undefined)	none
O=C(c1cc2nc(-c3ccccc3)cc(C(F)(F)F)n2n1)N1CCOCC1	none
CCCOC(=O)C(C)n1cnc2scc(-c3ccc(C)cc3)c2c1=O (centres undefined)	KCNQ1 block 9 | KCNQ1 inh valid 93 | CHO Tl flux inactive | KCNQ1 ephys val active | KCNQ2 spec 70% | KCNQ1-KCNE1 inh 116%
COC(=O)[C@H](CCSC)NS(=O)(=O)c1ccccc1Br	none
CSc1nc(N)nc2c1ncn2CC(=O)N[C@H](C)c1cccc2ccccc12	none (no result: KCNQ1 block, KCNK9 block, KCNQ1 pot, hERG rescue, Kir21 block)
CC(=O)c1cccc(NC(=S)NCCc2ccc(Cl)cc2)c1	KCNQ1 block 8 | KCNQ1 inh valid 43 | CHO Tl flux inactive | KCNQ2 spec inactive | KCNQ1-KCNE1 inh inactive
COc1ccc(-c2ccc3c(c2)O/C(=C\c2ccsc2)C3=O)cn1	none (no result: KCNQ1 block, KCNK9 block, KCNQ1 pot, hERG rescue, Kir21 block)
CC1C(=O)C(C)C(c2cc(Cl)ccc2O)NC1c1cc(Cl)ccc1O (centres undefined)	KCNQ1 block 10 | KCNQ1 inh valid 84 | CHO Tl flux inactive | KCNQ2 spec 83% | KCNQ1-KCNE1 inh 122%
CCc1nc2ccccc2nc1N1CCN(S(=O)(=O)c2ccc(Cl)cc2)CC1	none
COc1ccccc1NC(=O)CN1CCC(n2c(C)nc3cc(F)ccc32)CC1	KCNQ1 block 8 | KCNQ1 inh valid 116 | CHO Tl flux inactive | KCNQ1 ephys val inactive | KCNQ2 spec 97% | KCNQ1-KCNE1 inh 98%
O=C(Cn1cnc2ccccc2c1=O)N1CCN(c2ccccc2)CC1	KCNQ1 block 7 | KCNQ1 inh valid inactive | CHO Tl flux inactive | KCNQ2 spec inactive | KCNQ1-KCNE1 inh inactive
Cc1nn(-c2ccccc2)c(C)c1NC(=O)COC(=O)c1cccc(OC(F)F)c1	none
Cc1cccnc1Nc1nc(-c2ccccn2)cs1	none
Cn1c(-c2ccc3c(c2)OCO3)cnc1NCc1cccc(Cl)c1	none
O=C(Nc1cc(Sc2ccccn2)cc([N+](=O)[O-])c1)c1ccc(Cl)cc1	none
COc1ccc(CN=Cc2[nH]c3ccc(Br)c(Cl)c3c2O)cc1	KCNQ1 block 7 | KCNQ1 inh valid 116 | CHO Tl flux 0.37 | KCNQ2 spec 111% | KCNQ1-KCNE1 inh 92%
CCOC(=O)CSC1=C(C#N)C(c2ccco2)C(C(=O)Nc2cccc(C(F)(F)F)c2)=C(C)N1 (centres undefined)	KCNQ1 block 8 | KCNQ1 inh valid 145 | CHO Tl flux inactive | KCNQ1 ephys val inactive | KCNQ2 spec 125% | KCNQ1-KCNE1 inh active
C=CCNc1sc(C(=O)c2ccccc2)c(N)c1-c1nc2ccccc2s1	KCNQ1 block 7 | KCNQ1 inh valid 57 | CHO Tl flux inactive | KCNQ2 spec 73% | KCNQ1-KCNE1 inh 84%
CC1CCCCN1CC(O)COCCC12CC3CC(CC(C3)C1)C2 (centres undefined)	KCNQ1 block 8 | KCNQ1 inh valid 90 | CHO Tl flux inactive | KCNQ1 ephys val active | KCNQ2 spec 71% | KCNQ1-KCNE1 inh 64%
COc1cccc(NC(=O)CN(C)C(=O)CSc2ncnc3sc(C)c(C)c23)c1	none
CCOC(=O)C1=C(C)N=c2s/c(=C\c3ccc(O)c([N+](=O)[O-])c3)c(=O)n2C1c1ccccc1OC (centres undefined)	KCNQ1 block 18 | KCNQ1 inh valid 144 | CHO Tl flux 0.3 | KCNQ2 spec 109% | KCNQ1-KCNE1 inh active
CCOC(=O)c1cc(C#N)c(Oc2ccccc2)nc1-c1ccccc1	KCNQ1 block 7 | KCNQ1 inh valid 88 | CHO Tl flux 0.33 | KCNQ2 spec 112% | KCNQ1-KCNE1 inh 96%

Bioassay records deposited in PubChem BioAssay by Johns Hopkins Ion Channel Center.
